RGS4 act – RGS4 potentiation or activation | HEK293 M3R/inducible RGS4, carbachol calcium flux Fluo4; hits give low values | B-score at 10 µM | actives 0.92% (n = 310,000) | AID 463111;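 active means B-score of the integrated calcium signal more than 4 SD below the library mean, with starting fluorescence not abnormally high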;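 further: negative B-score means reduced calcium response which marks RGS4 activation or potentiation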
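test system = M3R-expressing HEK293 line, RGS4 induced by doxycycline | probe or stimulus = carbachol at ECmax as muscarinic agonist stimulus | timing = dye loading 30 min 37 °C, buffer rest 30 min RT | signal = calcium dye Fluo4 fluorescence | evaluation = B score from integrated fluorescence ratio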
RGS4 inh – human RGS4 inhibition; P49798; HEK293 M3R/RGS4 inducible, Fluo-4 calcium flux; hits give high values; triggered by carbachol at its EC20; B-score at 10 µM; actives 0.45% (n = 310,000); AID 463165;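 active means B-score, a plate-corrected calcium signal, over three deviations above library mean, with baseline fluorescence within five deviations of library mean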;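 further: RGS4 expression induced by doxycycline in cells with stable M3 receptor; B-score is computed from the integrated fluorescence ratio over baseline after carbachol; higher B-score means a larger calcium signal and so more RGS4 inhibition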
Target sequence (P49798 whole entry, looked up): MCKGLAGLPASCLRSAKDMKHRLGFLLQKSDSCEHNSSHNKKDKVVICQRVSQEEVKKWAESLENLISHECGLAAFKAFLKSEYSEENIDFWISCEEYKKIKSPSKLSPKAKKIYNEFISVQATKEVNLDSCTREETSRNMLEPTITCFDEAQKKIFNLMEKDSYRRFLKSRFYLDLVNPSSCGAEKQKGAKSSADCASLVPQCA
MrgX1 allo act – human MrgX1 positive allosteric modulation, primary screen; MrgX1-HEK293, Fluo-4 calcium flux, FDSS; hits give high values; B-score at 10 µM; actives 0.63% (n = 310,000);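 active means plate-corrected calcium response at least 3 library SD above typical, normal starting fluorescence, not activating the receptor alone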;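 further: compound read alongside a low EC10 to EC30 dose of BAM8-22 agonist; peak minus trough fluorescence over baseline measured at the second addition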
Target sequence (Q96LB2 whole entry, looked up): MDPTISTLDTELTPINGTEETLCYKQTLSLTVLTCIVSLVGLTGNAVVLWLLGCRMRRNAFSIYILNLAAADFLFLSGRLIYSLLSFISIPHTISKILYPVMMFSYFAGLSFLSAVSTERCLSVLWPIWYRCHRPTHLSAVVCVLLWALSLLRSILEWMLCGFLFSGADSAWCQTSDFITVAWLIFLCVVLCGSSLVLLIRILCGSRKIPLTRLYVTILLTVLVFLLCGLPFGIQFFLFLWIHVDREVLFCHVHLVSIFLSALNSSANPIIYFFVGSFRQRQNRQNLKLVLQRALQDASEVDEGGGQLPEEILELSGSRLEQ
MrgX1 antag – antagonists of human MrgX1 receptor | MRGX1-HEK293 calcium flux, Fluo-4, BAM8-22 antagonism; hits give low values | actives 1.3% (n = 310,000) | AID 588676 | B-score at 10 µM;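 active means calcium-response B-score plate-corrected more than 3 library SD below zero, starting fluorescence within 5 deviations, no agonist response on first addition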;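 further: peak minus trough fluorescence over baseline after final BAM8-22 challenge near maximal dose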
MrgX1 agonist – human MrgX1 receptor agonism, primary screen; MrgX1-HEK293 cells, Fluo-4 calcium fluorescence, agonist mode; hits give high values; B-score at 10 µM; actives 0.44% (n = 310,000); AID 588627;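 active means calcium response B-score plate-corrected fluorescence ratio at least 3 library SD, with starting fluorescence B-score inside 5 SD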
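times = overnight plating, then 30 min 37 °C plus 30 min room-temperature dye loading | assay system = stable human MrgX1 HEK293 cell line | input = fifteen thousand cells per well | signal = kinetic calcium dye fluorescence, Fluo-4 NW | dosing = compound delivered in addition one of three | read-out = B-scored fluorescence response ratio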
Starred values were filed as active, the others as inactive; i = inactive; . = not tested or not shown. Hits are enriched below; roughly 3.5% of the tested compounds scored in any of these assays.

SMILES | RGS4 act | RGS4 inh | MrgX1 allo act | MrgX1 antag | MrgX1 agonist
O=C(NNC(=S)NCCc1ccccc1)c1ccc(Br)s1 | i | i | i | i | i
COc1ccc(/C=C/C(=O)C2C(=O)C=C(C)OC2=O)cc1O (stereo not drawn) | i | i | i | -4.7* | i
Cc1nc2c([nH]c3ccccc32)c(=O)n1N | i | i | i | i | i
CC(C)Cc1ccc(C(C)C(=O)OCC(=O)c2c[nH]c3ccccc23)cc1 (stereo not drawn) | -7.3* | i | i | i | i
Cn1c(=O)[nH]c(=O)c2c1nc(Br)n2Cc1cccc(Br)c1 | i | i | i | i | i
O=C(CSc1nnc(CCc2ccccc2)n1-c1ccc(Cl)cc1)NCc1ccccc1 | i | i | i | -4.8* | i
NC(=O)C1CCN(C2=C(NS(=O)(=O)c3ccc(Cl)cc3)C(=O)c3ccccc3C2=O)CC1 | i | i | 9.9* | i | i
Cc1ccc(SCC(=O)OCC(=O)NC(C)c2ccc(Br)cc2)cc1 (stereo not drawn) | i | i | i | i | i
O=C(OCn1nnc2ccccc2c1=O)c1ccc(O)cc1 | i | i | 12* | i | i
O=C(NC1CCCCC1)C(c1ccccn1)N(C(=O)Cc1cccs1)c1ccc(Cl)cc1 (stereo not drawn) | i | i | i | i | 37*
COC1=C(c2ccccc2)C(=O)c2ccccc2C1=O | i | i | 7.2* | i | i
CSc1ccc(CN(C)Cc2cc(=O)oc3c(C)c(C)ccc23)cc1 | -7.2* | i | i | i | i
CCC(NC(C)C)C(O)c1ccc(O)c(O)c1 (stereo not drawn) | i | i | i | i | 27*
Cc1ccc(C(=O)CSc2nnc(-c3ccco3)n2C)cc1 | i | i | i | i | i
CSCCNC(=O)c1ccc2nc(C3CCCCC3)oc2c1 | i | i | i | i | i
CN(C)CCOC(C)(c1ccccc1)c1ccccn1 (stereo not drawn) | i | i | i | i | i
O=[N+]([O-])c1ccc(Nc2ccccc2)c2nonc12 | i | i | i | i | i
c1ccc(Cn2nnc3ccccc32)cc1 | i | i | i | i | i
O=C(Nc1nc(-c2ccccc2)cs1)c1ccccc1NS(=O)(=O)c1ccc(F)cc1 | -7.2* | i | i | i | i
O=C(CSc1ccccn1)Nc1nc2ccc(Br)cc2s1 | i | i | i | i | i
COc1ccc(N(C(=O)c2cccnc2)S(=O)(=O)c2cccc([N+](=O)[O-])c2)cc1 | i | i | 6.7* | i | i
Clc1ccc2c(NCc3ccccc3)ccnc2c1 | i | i | i | i | 32*
CCOC(=O)N1CCN(C(=O)c2cc(COc3c(F)cccc3F)on2)CC1 | i | i | i | i | i
O=C(CCCNC(=O)/C(=C\c1ccc(F)cc1)NC(=O)c1ccccc1)OCc1ccccc1 | i | i | i | i | i
O=C(CN1C(=O)/C(=C/c2ccccc2)Sc2ccccc21)NCCCN1CCOCC1 | i | i | i | i | i
SMILES | RGS4 act | RGS4 inh | MrgX1 allo act | MrgX1 antag | MrgX1 agonist
CCCC(=O)NC(=S)Nc1ccc(NC(=O)C(C)C)c(OC)c1 | i | i | i | i | i
COc1ccc(NC(=S)NN(C)C(=S)Nc2ccc(OC)cc2)cc1 | i | i | i | i | i
C/C(=C1/SC(N2CCCC2)=NC1=O)c1ccc(Br)cc1 | i | i | i | i | i
Cc1ccc(CN2C3CCCC2CC(NC(=O)c2ccc(F)cc2)C3)cc1 (stereo not drawn) | i | i | i | i | i
CCOCCCNC(=O)C(Cc1ccccc1)NS(=O)(=O)c1ccc2c(c1)c(=O)n(C)c(=O)n2C (stereo not drawn) | i | i | i | -5.8* | i
Cc1cc(C)cc(NC(=O)C(OC(=O)c2ccc([N+](=O)[O-])o2)c2ccccc2)c1 (stereo not drawn) | i | i | i | -6.6* | i
CS(=O)(=O)Oc1ccc2c(c1)O/C(=C\c1cccnc1)C2=O | i | i | i | i | i
COc1ccc(-c2csc(NC(=O)CSc3nc(C)cs3)n2)cc1 | i | i | i | i | i
O=C(NCc1cccc(F)c1)C1CCN(C(=O)c2sccc2-n2cccc2)CC1 | i | i | i | i | i
Cc1ccccc1C(=O)NNc1ccc([N+](=O)[O-])cc1 | i | i | i | -6.8* | i
O=c1c2ccccc2nc2c3ccccc3c3nncn3n12 | i | i | . | . | .
COC(=O)C1=CN(C2CC2)C=C(C(=O)OC)C1c1ccc(C(F)(F)F)cc1 | i | i | i | -6.6* | i
Cc1ccc([N+](=O)[O-])cc1N(CC(=O)N1CCCCC1)S(C)(=O)=O | i | i | 7.5* | i | i
CCOC(=O)C1=C(CSc2nc(-c3ccccc3)ccc2C#N)OC(N)=C(C#N)C1c1cccnc1 (stereo not drawn) | i | i | i | -6.1* | i
COc1ccc(-c2nn(-c3ccccc3)cc2C(=O)NC(=S)NNC(=O)c2ccncc2)cc1 | i | i | i | -4.6* | i
CN1CCCN(Cc2nc(-c3ccc(Cl)cc3)no2)CC1 | i | i | i | i | i
O=C(Nc1ccc(Br)c2ccccc12)c1ccc2ccccc2c1O | -7.5* | i | i | i | i
Cc1ccc(C(=O)Nc2nnc(S(=O)(=O)N3CCC(C)CC3)s2)cc1 | i | i | i | -6.4* | i
COC(=O)c1ccccc1-c1ccc(C(c2c(C)[nH][nH]c2=O)c2c(C)[nH][nH]c2=O)o1 | i | i | i | i | i
COc1ccc(CCNC(=O)c2cc(-c3cc(Cl)ccc3O)n[nH]2)cc1OC | i | i | i | i | i
Cc1ccc(S(=O)(=O)NCC(=O)N(CCc2ccccc2)CC(=O)NCc2ccco2)cc1 | i | i | . | . | .
O=C(c1ccc(Cl)c(S(=O)(=O)N2CCCC2)c1)N1CCN(c2ccccc2)CC1 | i | i | i | i | i
